Consider 7 compounds from ChEMBL document CHEMBL1156146 (Bioorg Med Chem Lett, 2009).

pIC50: −log10 of the molar value. Calls of active or inactive are those of the source. The calls are words filed in the database; no cut-off is given here. A value given as a limit tells only on which side of the number the result lay.

In data set [1] the test system is Rattus norvegicus. Put plainly: Antiinflammatory activity against assessed as inhibition of carrageenan-induced foot paw edema in po dosed rat after 3 hrs. Format: functional. The essentials:
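Oral dosing; edema induced by carrageenan in rat paw and measured 3 h after administration. ED50 (µmol/kg) derived from the dose–response.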
A general note: The carrageenan paw model is a standard test of acute inflammation.

Data set [2] has as its system Rattus norvegicus. In words: Gastrointestinal toxicity in rat assessed ulcer index at 1.38 mmol/kg, po after 6 hrs relative to aspirin. In kind it is organism-based. Conditions: in vivo. The essentials:
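Rats fasted 24 h (water allowed) and dosed orally at 1.38 mmol/kg as a suspension in 1% methylcellulose. Killed 6 h later; stomachs opened along greater curvature, rinsed, and lesions measured by magnifier. Lesions up to 1 mm rated 1, 1–2 mm rated 2, >2 mm rated by length in mm. UI is summed lesion length per stomach averaged over n = 4; mean ± SEM.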

Data set [3] addresses T1, 5-lipoxygenase (Solanum tuberosum, UniProt O49150).
T1 sequence (O49150 whole entry): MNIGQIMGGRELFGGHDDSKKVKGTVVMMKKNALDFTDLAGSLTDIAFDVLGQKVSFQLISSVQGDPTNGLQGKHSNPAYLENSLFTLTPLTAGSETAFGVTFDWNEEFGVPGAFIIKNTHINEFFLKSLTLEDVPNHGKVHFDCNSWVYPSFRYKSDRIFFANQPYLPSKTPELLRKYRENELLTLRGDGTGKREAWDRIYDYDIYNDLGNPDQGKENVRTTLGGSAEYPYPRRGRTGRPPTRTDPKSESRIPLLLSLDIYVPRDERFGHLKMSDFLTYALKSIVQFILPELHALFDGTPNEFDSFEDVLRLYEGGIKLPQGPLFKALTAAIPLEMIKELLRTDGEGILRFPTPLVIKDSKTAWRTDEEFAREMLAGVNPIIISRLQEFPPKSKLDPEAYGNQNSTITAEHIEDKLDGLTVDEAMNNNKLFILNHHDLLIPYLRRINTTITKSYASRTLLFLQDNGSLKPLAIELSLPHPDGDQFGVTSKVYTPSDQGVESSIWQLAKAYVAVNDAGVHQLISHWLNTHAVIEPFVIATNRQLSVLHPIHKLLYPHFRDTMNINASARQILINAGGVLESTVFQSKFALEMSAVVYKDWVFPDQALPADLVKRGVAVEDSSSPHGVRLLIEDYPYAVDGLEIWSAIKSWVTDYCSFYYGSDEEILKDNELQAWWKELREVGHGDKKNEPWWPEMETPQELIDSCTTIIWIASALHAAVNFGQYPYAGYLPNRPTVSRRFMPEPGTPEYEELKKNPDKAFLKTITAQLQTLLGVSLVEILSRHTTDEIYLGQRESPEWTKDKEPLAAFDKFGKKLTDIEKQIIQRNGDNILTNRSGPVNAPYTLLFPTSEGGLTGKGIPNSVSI
In words: Inhibition of potato 5-LOX after 5 mins by enzyme immuno assay. The essentials: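 Potato 5-LOX inhibition measured with a LOX assay kit. IC50 is the mean of two determinations, deviation from the mean <10%.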

Data set [4] in a line: Selectivity index, ratio of IC50 for ovine COX-1 to IC50 for human recombinant COX-2.
In data set [5] the test system is Rattus norvegicus. In words: Ratio of compound ED50 to aspirin ED50 for inhibition of carrageenan-induced foot paw edema in po dosed rat after 3 hrs. In kind it is functional.
The target of data set [6] is T2, Prostaglandin G/H synthase 2 (Homo sapiens, UniProt P35354).
T2 sequence (P35354 whole entry): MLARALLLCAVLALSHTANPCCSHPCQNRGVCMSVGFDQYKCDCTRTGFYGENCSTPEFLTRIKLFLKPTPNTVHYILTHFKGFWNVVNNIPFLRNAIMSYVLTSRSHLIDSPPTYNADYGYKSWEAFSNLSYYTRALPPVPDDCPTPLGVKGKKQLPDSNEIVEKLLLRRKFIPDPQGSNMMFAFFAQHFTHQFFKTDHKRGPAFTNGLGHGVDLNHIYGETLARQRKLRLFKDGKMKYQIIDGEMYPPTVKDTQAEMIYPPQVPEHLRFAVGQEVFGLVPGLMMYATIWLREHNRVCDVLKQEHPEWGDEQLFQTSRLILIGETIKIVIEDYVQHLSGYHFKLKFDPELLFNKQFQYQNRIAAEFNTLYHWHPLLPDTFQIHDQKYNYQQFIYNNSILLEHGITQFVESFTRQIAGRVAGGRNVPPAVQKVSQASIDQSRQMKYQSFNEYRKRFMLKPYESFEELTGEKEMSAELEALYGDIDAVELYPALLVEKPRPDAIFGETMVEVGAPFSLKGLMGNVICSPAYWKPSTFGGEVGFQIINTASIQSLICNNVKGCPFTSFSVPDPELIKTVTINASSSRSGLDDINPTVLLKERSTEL
Put plainly: Inhibition of human recombinant COX-2 by enzyme immuno assay.

Data set [7] deals with Prostaglandin G/H synthase 1 (Ovis aries) (UniProt P05979). In words: Inhibition of ovine COX-1 by enzyme immuno assay.
The subject of data set [8] is Rattus norvegicus. In words: Ratio of compound ED50 to ibuprofen ED50 for inhibition of carrageenan-induced foot paw edema in po dosed rat after 3 hrs. In kind it is functional. The method in brief:
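Carrageenan-induced paw edema in rats, test compound given orally. […] The ratio compares the compound ED50 with the ibuprofen ED50 from this model.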

The ED50 is the dose at which the effect has come halfway, by size or by number of responders. Turning to `O=C(O)c1cc(-c2ccc(F)cc2F)ccc1O` [DIFLUNISAL], the ED50 in data set [1] is 68 µmol/kg.

Regarding `CC(=O)Oc1ccccc1C(=O)O` [ASPIRIN], the UI in data set [2] turned out to be 57.4. The 50% effective dose (ED50) in data set [1] is 716 µmol/kg.

As a reminder, the pIC50 is the IC50 on a negative log10 scale, so that one unit is a factor of ten. Take `O=C(O)/C=C/c1ccc(O)c(O)c1` [CAFFEIC ACID]: the pIC50 in data set [3] is 5.40.

In the case of `O=C(O)c1cc(-c2ccn(C(F)F)c(=O)c2)ccc1O`, the Ratio IC50 in data set [4] is more than 15. Also, the “Ratio ED50” value in data set [5] is 1.6. Also, the values for the pIC50 in data set [6], in data set [3] and in data set [7] were 6.01, 6.43 and 4.81, respectively. Also, the UI in data set [2] came out at 0. Further, in data set [1], the ED50 amounted to 434 µmol/kg.

Consider `CC(=O)NS(=O)(=O)c1ccc(-c2ccn(C(F)F)c(=O)c2)cc1C(=O)O`, for which the Ratio IC50 in data set [4] was more than 5. Besides, the figures for the negative-log IC50 (pIC50) in data set [6], in data set [3] and in data set [7] were 4.75, 6.49 and less than 4.00, respectively. Moreover, the ED50 entry in data set [1] is “inactive”.

For `O=C(O)c1ccc(-c2ccn(C(F)F)c(=O)c2)cc1O`, in data set [4], the Ratio IC50 was more than 22. The “Ratio ED50” value in data set [5] was determined as 1.4. Besides, the negative-log IC50 (pIC50) is 5.36 in data set [6], 5.33 in data set [3] and less than 4.00 in data set [7]. This compound also yielded a UI in data set [2] of 0. Also, the ED50 in data set [1] was 497 µmol/kg.

With `CC(=O)NS(=O)(=O)c1cc(-c2ccn(C(F)F)c(=O)c2)ccc1C(=O)O`, the Ratio IC50 in data set [4] is more than 38. Moreover, the “Ratio ED50” value in data set [5] was found to be 2.8; in data set [8], 1.3. Further, the results for the negative logarithm of the IC50 (pIC50) in data set [6], in data set [3] and in data set [7] were 5.59, 6.55 and less than 4.00, respectively. In data set [1], the ED50 was 258 µmol/kg.
